Published values pooled from the literature.
Lines come from different studies, so protocols differ.
Target: RAC-alpha serine/threonine-protein kinase (AKT1, Homo sapiens, UniProt P31749)

The remaining binding of Nc1ncc2c(n1)-c1c([nH]c3ccc(C#CC4CC4)cc13)CCCC2 is reported as 95% (binding; competition with immobilised ligand; 1 µM).
CN(c1nccc(-c2cnn3ncccc23)n1)C1CC1 gave a remaining binding of 100% (binding; 1 µM).
With FC(F)(F)c1ccc2c(c1)nc(-c1cccnc1)n2C1CC1 the remaining binding was 100% (cell-free assay; competition with immobilised ligand; 1 µM).
For O=C(c1ccc(Nc2ncc(Cl)c(-c3cc4ccccc4s3)n2)cc1)N1CCC(N2CCCC2)CC1, the remaining binding was 100% (binding; competition with immobilised ligand; 1 µM).
For N#Cc1ccccc1CSc1nnc2c(n1)[nH]c1ccccc12, the remaining binding was 85% (binding; competition with immobilised ligand; 10 µM).
C=CC(=O)N1CCC(C(=O)NCC(=O)N2CCN(c3nc(-c4cnc(N)nc4C(F)F)nc(N4CCOCC4)n3)CC2)CC1 gave a remaining binding of 94% (binding; competition with immobilised ligand; 1 µM).
C[C@H](c1ccc(F)cc1)N(Cc1cccc(C(=O)O)c1)C(=O)c1cnc2ccccc2c1 gave a remaining binding of 100% (cell-free assay; competition with immobilised ligand; 1 µM).
F[C@@H]1CCN(c2nccc(-c3cnn4ncccc34)n2)C1 has a remaining binding of 100% (binding; 1 µM).
With CS(=O)(=O)N1CCCC(NC(=O)[C@H](CCC2CCCCC2)NC(=O)c2ccc(CNc3ncnc4c3nnn4-c3ccccc3)cc2)C1 (stereo partly shown) the remaining binding was 100% (cell-free assay; competition with immobilised ligand; 0.1 µM).
For C[C@@H]1CN(c2ccc3ncc(-c4ccc5[nH]nc(C6CC6)c5c4)n3n2)C[C@H](C)O1, the remaining binding was 100% (binding; competition with immobilised ligand; 0.5 µM).
The remaining binding of Cc1nc(Cc2cccc(C(F)(F)F)c2)sc1-c1ccc(C(N)=O)nc1 is reported as 82% (cell-free assay; competition with immobilised ligand; 1 µM).
Cc1cnc(Nc2ccc(C(=O)N3CCC(N4CCCC4)CC3)cc2)nc1-c1cc2ccccc2s1 has a remaining binding of 100% (binding; competition with immobilised ligand; 1 µM).
For Cc1nc(N2CC[C@@H](O)C2)ncc1-c1cc(C(F)(F)F)cc2[nH]ncc12, the remaining binding was 100% (binding; competition with immobilised ligand; 1 µM).
O=C(NCC1CCOCC1)c1n[nH]cc1NC(=O)c1c(F)cccc1F has a remaining binding of 95% (binding; competition with immobilised ligand; 1 µM).
O=C(c1ccc(Nc2ncc(Cl)c(-c3ccc(Cl)s3)n2)cc1)N1CCC(N2CCCC2)CC1 gave a remaining binding of 100% (binding; competition with immobilised ligand; 1 µM).
N[C@@H]1CCN(c2nccc(-c3cnn4ncccc34)n2)C1 has a remaining binding of 100% (binding; 1 µM).
With C[C@@H](c1ccc(-n2cnc3c(N)ncnc32)cc1)N1CCc2nn(C)c(Cc3ccccc3)c2C1=O the remaining binding was 100% (binding; competition with immobilised ligand; 0.1 µM).
The remaining binding of CC1CCCN1c1nccc(-c2cnn3ncccc23)n1 (stereo not shown) is reported as 100% (binding; 1 µM).
CNC(=O)[C@@H]1CC[C@@H](n2c(-c3ccc4cnccc4c3)nc3ccc(C(=O)NCc4cccc(C(N)=O)c4)cc32)C1 gave a remaining binding of 100% (binding; competition with immobilised ligand; 1 µM).
The remaining binding of CC1=C(C#N)C(c2ccc3c(c2)c(NC(=O)c2ccccc2C)nn3C)C(C#N)=C(C)N1 is reported as 94% (cell-free assay; competition with immobilised ligand; 1 µM).
For C[C@@H]1CCN(c2nccc(-c3cnn4ncccc34)n2)C1, the remaining binding was 93% (binding; 1 µM).
Cc1c(C(=O)O)cc(-c2ccc(C3CCNCC3)cc2)c2ccc(-c3ccc(C(F)(F)F)cc3)cc12 gave a remaining binding of 100% (binding; competition with immobilised ligand; 1 µM).
FC(F)(F)Oc1cccc(-c2cnc3ccc(-c4ccncc4)nn23)c1 has a remaining binding of 88% (cell-free assay; competition with immobilised ligand; 5 µM).
The remaining binding of CN(C)c1nccc(-c2cnn3ncccc23)n1 is reported as 100% (binding; 1 µM).
The remaining binding of CC(=O)C1=C(C)N(c2cccc(C(F)(F)F)c2)C(=O)N[C@@H]1c1ccc(C#N)nc1 is reported as 90.4% (cell-free assay; competition with immobilised ligand; 1 µM).
